Assay [1] addresses T1, Signal transducer and activator of transcription 1-alpha/beta (Homo sapiens) (UniProt P42224).
T1 sequence (whole entry): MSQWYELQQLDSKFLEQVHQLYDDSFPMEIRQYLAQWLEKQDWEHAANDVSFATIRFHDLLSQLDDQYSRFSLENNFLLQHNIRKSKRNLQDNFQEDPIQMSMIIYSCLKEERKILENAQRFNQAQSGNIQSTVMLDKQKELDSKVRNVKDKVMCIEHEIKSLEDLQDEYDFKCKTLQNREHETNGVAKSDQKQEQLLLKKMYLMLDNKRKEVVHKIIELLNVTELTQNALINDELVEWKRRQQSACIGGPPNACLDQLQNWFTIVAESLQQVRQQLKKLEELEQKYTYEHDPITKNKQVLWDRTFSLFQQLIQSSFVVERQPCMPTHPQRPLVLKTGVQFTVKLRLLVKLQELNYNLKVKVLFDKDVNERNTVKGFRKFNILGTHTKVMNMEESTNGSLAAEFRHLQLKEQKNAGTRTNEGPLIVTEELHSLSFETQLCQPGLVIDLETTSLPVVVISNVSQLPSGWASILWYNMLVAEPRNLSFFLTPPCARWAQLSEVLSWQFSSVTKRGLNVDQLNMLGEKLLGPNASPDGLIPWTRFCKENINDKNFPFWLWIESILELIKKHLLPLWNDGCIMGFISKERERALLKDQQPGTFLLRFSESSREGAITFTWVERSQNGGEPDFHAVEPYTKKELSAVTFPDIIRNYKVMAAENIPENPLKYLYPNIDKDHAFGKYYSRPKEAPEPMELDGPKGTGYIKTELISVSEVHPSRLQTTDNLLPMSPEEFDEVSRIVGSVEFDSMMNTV
The experiment in a line: Inhibition of IFNgamma-induced Stat1 phosphorylation in serum-starved human U937 cells at 10 to 20 uM incubated for 4 hrs prior to IFNgamma induction measured after 15 mins by phopsho-flow cytometric analysis. It counts as cell-based. The following applies: U-937. In a few lines:
(§1)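 Serum-starved U937 cells were pretreated with compound for 4 h, then stimulated 15 min with IL-6 (Stat3), GM-CSF (Stat5) or IFN (Stat1). Phosphorylation of each STAT was quantified by phospho-flow cytometry.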
On the technique in general: In flow cytometry, cells or beads pass a laser one at a time.

In assay [2] the target is T2, Signal transducer and activator of transcription 5A (Homo sapiens) (UniProt P42229).
T2 sequence (whole entry): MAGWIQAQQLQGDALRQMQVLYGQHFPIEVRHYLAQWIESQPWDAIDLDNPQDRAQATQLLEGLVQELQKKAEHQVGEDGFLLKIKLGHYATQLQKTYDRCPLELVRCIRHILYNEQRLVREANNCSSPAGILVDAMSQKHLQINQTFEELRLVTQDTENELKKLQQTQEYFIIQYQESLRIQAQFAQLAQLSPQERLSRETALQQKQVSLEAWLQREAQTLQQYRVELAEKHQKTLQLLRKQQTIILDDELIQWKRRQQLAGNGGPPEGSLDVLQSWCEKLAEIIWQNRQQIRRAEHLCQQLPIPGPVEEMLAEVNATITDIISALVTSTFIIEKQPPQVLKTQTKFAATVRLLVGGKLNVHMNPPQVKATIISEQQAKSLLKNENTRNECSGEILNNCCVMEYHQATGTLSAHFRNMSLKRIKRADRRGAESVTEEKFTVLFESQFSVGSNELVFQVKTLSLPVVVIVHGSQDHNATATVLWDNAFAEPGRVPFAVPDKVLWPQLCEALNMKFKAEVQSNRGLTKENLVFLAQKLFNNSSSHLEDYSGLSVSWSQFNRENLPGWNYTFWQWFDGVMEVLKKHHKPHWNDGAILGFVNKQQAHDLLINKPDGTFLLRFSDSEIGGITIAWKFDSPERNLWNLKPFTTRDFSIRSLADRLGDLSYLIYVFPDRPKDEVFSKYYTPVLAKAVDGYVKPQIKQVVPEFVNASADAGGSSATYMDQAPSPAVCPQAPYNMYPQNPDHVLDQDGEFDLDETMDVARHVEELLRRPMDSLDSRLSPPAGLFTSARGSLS
Put plainly: Inhibition of GM-CSF-induced Stat5 phosphorylation in serum-starved human U937 cells at 10 to 20 uM incubated for 4 hrs prior to GM-CSF induction measured after 15 mins by phopsho-flow cytometric analysis. In kind it is cell-based. Particulars: U-937. In a few lines:
as §1

In assay [3] the test system is RPMI-8226. Put plainly: Induction of apoptosis in human RPMI8226 cells assessed as transformation of early apoptotic cells to late apoptotic cells measured at 48 hrs by annexin V/propidium iodide staining-based flow cytometric analysis. In kind it is functional, cell-based. A digest of the protocol: (§2)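 Apoptosis was measured by flow cytometry of Annexin V and propidium iodide staining. Viable, early apoptotic and late apoptotic cells were scored by quadrant, with time points at 24 and 48 h.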

Assay [4] deals with RPMI-8226. The experiment in a line: Induction of apoptosis in human RPMI8226 cells assessed as transformation of viable cells to early apoptotic cells measured at 24 hrs by annexin V/propidium iodide staining-based flow cytometric analysis. It counts as functional, cell-based. A digest of the protocol: as §2
The target of assay [5] is T3, Signal transducer and activator of transcription 3 (Homo sapiens, UniProt P40763). Put plainly: Inhibition of Stat3 in human JJN-3 cells assessed as downregulation of survivin protein expression. It counts as cell-based. A digest of the protocol: (§3)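 Treated cells were washed in cold PBS and lysed 30 min on ice in Tris-HCl pH 7.4/NaCl/EDTA/1% NP-40 with PMSF, vanadate and protease inhibitors. Lysates were Bradford-normalized, and 10-30 µg protein was run on 7-10% SDS-PAGE and transferred to PVDF. Blots were blocked in 5% BSA/TBST, probed overnight at 4 °C, then with HRP secondary, and detected by ECL.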
T3 sequence (P40763 whole entry): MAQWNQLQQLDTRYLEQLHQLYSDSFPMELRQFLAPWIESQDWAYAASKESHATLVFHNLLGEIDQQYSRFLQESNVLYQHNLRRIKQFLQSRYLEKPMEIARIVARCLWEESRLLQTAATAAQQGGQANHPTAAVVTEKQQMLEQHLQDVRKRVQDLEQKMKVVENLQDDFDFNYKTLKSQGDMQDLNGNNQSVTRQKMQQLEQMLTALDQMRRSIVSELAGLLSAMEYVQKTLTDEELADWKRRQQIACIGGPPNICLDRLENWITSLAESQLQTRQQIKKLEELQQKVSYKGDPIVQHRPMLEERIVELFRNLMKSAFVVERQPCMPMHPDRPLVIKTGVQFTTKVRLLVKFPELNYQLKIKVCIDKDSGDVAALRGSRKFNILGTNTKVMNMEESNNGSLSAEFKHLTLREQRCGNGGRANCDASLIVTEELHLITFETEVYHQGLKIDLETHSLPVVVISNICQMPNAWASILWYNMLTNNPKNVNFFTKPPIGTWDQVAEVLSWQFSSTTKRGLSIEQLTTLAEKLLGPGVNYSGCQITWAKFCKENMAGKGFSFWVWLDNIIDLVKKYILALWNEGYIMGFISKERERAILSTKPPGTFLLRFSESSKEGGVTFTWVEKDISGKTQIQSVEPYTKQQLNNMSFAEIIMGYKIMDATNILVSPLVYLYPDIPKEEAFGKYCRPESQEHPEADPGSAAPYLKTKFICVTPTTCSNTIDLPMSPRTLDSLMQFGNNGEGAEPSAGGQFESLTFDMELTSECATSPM

The target of assay [6] is T3, Signal transducer and activator of transcription 3. Put plainly: Inhibition of Stat3 in human JJN-3 cells assessed as downregulation of c-Myc protein expression after 6 hrs by Western blot analysis. It counts as cell-based. A digest of the protocol:
as §3
For orientation: A western blot detects proteins with antibodies after separation by electrophoresis.

Assay [7] has the same target. Put plainly: Inhibition of Stat3 phosphorylation in human JJN-3 cells after 6 hrs by Western blot analysis. It counts as cell-based. In a few lines:
as §3

Another assay concerns SK-MM-2. Put plainly: Cytotoxicity against human SKMM-2 cells assessed as inhibition of cell viability after 72 hrs by MTT assay. In kind it is functional, cell-based. A digest of the protocol:
(§4)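 Myeloma lines were seeded at 1-3 x 10^4 cells per well onto compound or vehicle, in triplicate, and cultured 72 h at 37 °C in 5% CO2. Viability was measured colorimetrically by MTT assay relative to DMSO control. EC50 was fitted to a standard dose-response curve where applicable.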
On the technique in general: Tetrazolium assays rely on reduction of a dye to a coloured formazan, in cell work by metabolically active cells.

Another assay relates to MM1.S. The experiment in a line: Cytotoxicity against human MM1S cells assessed as inhibition of cell viability after 72 hrs by MTT assay. In kind it is functional, cell-based. A digest of the protocol:
as §4

The subject of the next assay is XG7. The experiment in a line: Cytotoxicity against human XG7 cells assessed as inhibition of cell viability after 72 hrs by MTT assay. In kind it is functional, cell-based. In a few lines: as §4
The subject of the next assay is XG6. Put plainly: Cytotoxicity against human XG6 cells assessed as inhibition of cell viability after 72 hrs by MTT assay. It counts as functional, cell-based. In a few lines:
as §4

Another assay deals with UTMC2. Put plainly: Cytotoxicity against human UTMC2 cells assessed as inhibition of cell viability after 72 hrs by MTT assay. In kind it is functional, cell-based. A digest of the protocol:
as §4

A further assay concerns OCI-AML2. The experiment in a line: Cytotoxicity against human OCI-AML2 cells assessed as cell viability after 72 hrs by MTS assay. It counts as functional, cell-based. The following applies: OCI-AML2, 72 h. A digest of the protocol:
(§5)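 Cells were seeded at 1-3 x 10^4 per well into wells already holding compound or vehicle, in triplicate. Incubation was 72 h at 37 °C in 5% CO2. Viability was read by MTS colorimetry relative to DMSO control, and EC50 was fitted to a standard dose-response curve where applicable.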

The nature of assay [8]: Cytotoxicity against human MDA468 cells assessed as cell viability after 72 hrs by MTS assay. It counts as functional, cell-based. The following applies: MDA-MB-468, 72 h. A digest of the protocol: as §5

In ChEMBL document CHEMBL2429859, “Inhibiting aberrant signal transducer and activator of transcription protein activation with tetrapodal, small molecule Src homology 2 domain binders: promising agents against multiple myeloma” (J Med Chem, 2013) one finds inhibition, Activity and IC50 data, which are given here for two molecules.

SMILES strings stand for the structures. Activity calls are given as the source filed them. The calls are words filed in the database; no cut-off is given here.

For orientation: IC50 means the concentration that inhibits the measured activity by half. Consider `Cc1ccc(S(=O)(=O)N(CC(=O)N(Cc2ccc(C3CCCCC3)cc2)c2ccc(C(=O)O)c(O)c2)Cc2ccccc2C(F)(F)F)cc1`, for which the inhibition result in [1] and in [2] was “Active” in each case. In addition, the Activity result in the assay on RPMI-8226 [3] and with RPMI-8226 [4] was “Dose-dependent effect” each time. Moreover, the inhibition result in assay [5] was “inactive”. Moreover, the inhibition entry (in assay [6]; in assay [7]; in the assay on SK-MM-2; in the assay with MM1.S; with XG7; in the assay with XG6) was “Dose-dependent effect” throughout. For the same molecule, the inhibition result in the assay with UTMC2 is “Dose-dependent effect”. For the same molecule, the 50% inhibitory concentration (IC50) in the assay with OCI-AML2 came to 12 µM; in assay [8], 11 µM.

Turning to `O=C(O)c1ccc(N(Cc2ccc(C3CCCCC3)cc2)C(=O)CN(Cc2ccccc2C(F)(F)F)S(=O)(=O)c2c(F)c(F)c(F)c(F)c2F)cc1O`, the inhibition result in assay [1] and in [2] was “Active” in each case. Further, the Activity entry in the assay with RPMI-8226 [3] and in the assay on RPMI-8226 [4] was “Dose-dependent effect” each time. Further, in assay [5], the inhibition entry was “inactive”. The inhibition result (in [6]; in assay [7]; in the assay with SK-MM-2; with MM1.S; in the assay with XG7; with XG6) was “Dose-dependent effect” each time. Moreover, the inhibition entry in the assay with UTMC2 was “Dose-dependent effect”. In addition, the results for the IC50 (in the assay with OCI-AML2; in assay [8]) were 4.6 µM and 8.1 µM, respectively.
